Test results taken from ChEMBL document CHEMBL4376814, “Novel cyclin-dependent kinase 9 (CDK9) inhibitor with suppression of cancer stemness activity against non-small-cell lung cancer” (Eur J Med Chem, 2019).

Legend:
[1] = target: Serine/threonine-protein kinase Nek9 (Homo sapiens) (UniProt Q8TD19); assay: Inhibition of recombinant human NEK9 (1 to 324 residues) at 1 uM using myelin basic protein as substrate measured after 40 mins in presence of [gamma33P]ATP by scintillation counting method relative to control
[2] = target: Dual specificity protein kinase CLK3 (Homo sapiens) (UniProt P49761); assay: Inhibition of full length recombinant human CLK3 at 1 uM using ERMRPRKRQGSVRRRV as substrate measured after 40 mins in presence of [gamma33P]ATP by scintillation counting method relative to control
[3] = target: Homeodomain-interacting protein kinase 1 (Homo sapiens) (UniProt Q86Z02); assay: Inhibition of recombinant human activated HIPK1 (158 to 555 residues) at 1 uM using myelin basic protein as substrate measured after 40 mins in presence of [gamma33P]ATP by scintillation counting method relative to control
Homo sapiens = species on record: Homo sapiens; assay: Inhibition of recombinant full-length human PI3K p120gamma R459Q mutant at 1 uM using phosphatidylinositol-4, 5-bisphosphate as substrate measured after 40 mins by fluorescence assay relative to control
A549 [4] = assay: Antiproliferative activity against human A549 cells assessed as inhibition of cell viability after 72 hrs by CCK-8 assay; type: functional, cell-based; conditions: A549, 72 h
Outline: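 Cells kept at 37 °C, 5% CO2 in DMEM or RPMI-1640 with 10% FBS and 1% penicillin/streptomycin, then seeded at 3000 cells/well (adherent) or 10,000 cells/well (suspension). Exposed to a range of concentrations for 72 h. CCK-8 added for 1-4 h before reading A450. […] Three independent experiments.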

[5] = tested on: Serine/threonine-protein kinase N1 (Homo sapiens), Q16512 [V901I]; assay: Inhibition of human PRK1 V901I mutant (498 to end residues) at 1 uM using KKLNRTLSFAEPG as substrate measured after 40 mins in presence of [gamma33P]ATP by scintillation counting method relative to control
Outline: (§1)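 Percent inhibition of kinase activity at a single compound concentration, measured by the outsourced Eurofins KinaseProfiler panel. Values are the mean of two independent experiments.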

[6] = target: Tyrosine-protein kinase ABL1 (Homo sapiens) (UniProt P00519); assay: Inhibition of human ABL1 at 1 uM using EAIYAAPFAKKK as substrate measured after 40 mins by [gamma33P]ATP by scintillation counting method relative to control; outline: as §1
Sequence of Tyrosine-protein kinase ABL1 (Homo sapiens) (P00519 whole entry): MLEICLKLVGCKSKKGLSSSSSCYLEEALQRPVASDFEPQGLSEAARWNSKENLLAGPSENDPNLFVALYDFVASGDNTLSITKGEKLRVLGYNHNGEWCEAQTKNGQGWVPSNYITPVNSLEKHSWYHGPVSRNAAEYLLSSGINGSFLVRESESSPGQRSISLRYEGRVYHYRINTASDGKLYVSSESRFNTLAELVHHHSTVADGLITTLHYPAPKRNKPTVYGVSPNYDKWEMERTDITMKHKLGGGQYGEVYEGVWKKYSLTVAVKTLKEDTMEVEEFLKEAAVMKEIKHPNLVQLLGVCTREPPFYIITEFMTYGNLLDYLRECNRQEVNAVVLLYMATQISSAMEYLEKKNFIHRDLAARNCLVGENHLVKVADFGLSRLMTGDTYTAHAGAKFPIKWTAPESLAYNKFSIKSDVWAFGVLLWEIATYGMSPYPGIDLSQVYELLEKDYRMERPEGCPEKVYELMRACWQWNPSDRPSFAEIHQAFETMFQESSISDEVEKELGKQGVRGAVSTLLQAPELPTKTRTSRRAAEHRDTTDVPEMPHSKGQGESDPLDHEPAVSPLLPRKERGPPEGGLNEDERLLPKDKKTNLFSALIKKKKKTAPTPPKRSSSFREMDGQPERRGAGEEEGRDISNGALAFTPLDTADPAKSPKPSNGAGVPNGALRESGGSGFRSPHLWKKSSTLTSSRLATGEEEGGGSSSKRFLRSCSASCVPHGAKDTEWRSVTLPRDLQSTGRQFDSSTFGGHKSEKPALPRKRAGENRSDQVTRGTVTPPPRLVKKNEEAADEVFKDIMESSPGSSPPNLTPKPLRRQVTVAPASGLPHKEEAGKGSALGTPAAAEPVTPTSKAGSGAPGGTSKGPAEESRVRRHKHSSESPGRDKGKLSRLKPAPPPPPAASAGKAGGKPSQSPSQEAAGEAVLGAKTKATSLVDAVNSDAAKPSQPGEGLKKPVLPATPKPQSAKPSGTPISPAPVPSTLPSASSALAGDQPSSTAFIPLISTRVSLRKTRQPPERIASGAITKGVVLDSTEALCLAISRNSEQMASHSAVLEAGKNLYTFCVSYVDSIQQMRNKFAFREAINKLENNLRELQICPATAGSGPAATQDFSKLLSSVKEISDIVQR

[7] = target: Leucine-rich repeat serine/threonine-protein kinase 2 (Homo sapiens) (UniProt Q5S007); assay: Inhibition of recombinant human LRRK2 (970 to end residues) at 1 uM using RLGRDKYKTLRQIRQ as substrate measured after 40 mins in presence of [gamma33P]ATP by scintillation counting method relative to control
[8] = target: Death-associated protein kinase 3 (Homo sapiens) (UniProt O43293); assay: Inhibition of recombinant human ZIPK (1 to 290 residues) at 1 uM using KKLNRTLSFAEPG as substrate measured after 40 mins in presence of [gamma33P]ATP by scintillation counting method relative to control
Outline: (§2)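 Single-point inhibition at 1 µM was measured in the Eurofins KinaseProfiler panel. Values are the mean of two independent experiments.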

[9] = target: Transient receptor potential cation channel subfamily M member 7 (Homo sapiens) (UniProt Q96QT4); assay: Inhibition of recombinant human CHAK1 (1180 to end residues) at 1 uM using myelin basic protein as substrate measured after 40 mins in presence of [gamma33P]ATP by scintillation counting method relative to control
Sequence of Transient receptor potential cation channel subfamily M member 7 (Homo sapiens) (Q96QT4 whole entry): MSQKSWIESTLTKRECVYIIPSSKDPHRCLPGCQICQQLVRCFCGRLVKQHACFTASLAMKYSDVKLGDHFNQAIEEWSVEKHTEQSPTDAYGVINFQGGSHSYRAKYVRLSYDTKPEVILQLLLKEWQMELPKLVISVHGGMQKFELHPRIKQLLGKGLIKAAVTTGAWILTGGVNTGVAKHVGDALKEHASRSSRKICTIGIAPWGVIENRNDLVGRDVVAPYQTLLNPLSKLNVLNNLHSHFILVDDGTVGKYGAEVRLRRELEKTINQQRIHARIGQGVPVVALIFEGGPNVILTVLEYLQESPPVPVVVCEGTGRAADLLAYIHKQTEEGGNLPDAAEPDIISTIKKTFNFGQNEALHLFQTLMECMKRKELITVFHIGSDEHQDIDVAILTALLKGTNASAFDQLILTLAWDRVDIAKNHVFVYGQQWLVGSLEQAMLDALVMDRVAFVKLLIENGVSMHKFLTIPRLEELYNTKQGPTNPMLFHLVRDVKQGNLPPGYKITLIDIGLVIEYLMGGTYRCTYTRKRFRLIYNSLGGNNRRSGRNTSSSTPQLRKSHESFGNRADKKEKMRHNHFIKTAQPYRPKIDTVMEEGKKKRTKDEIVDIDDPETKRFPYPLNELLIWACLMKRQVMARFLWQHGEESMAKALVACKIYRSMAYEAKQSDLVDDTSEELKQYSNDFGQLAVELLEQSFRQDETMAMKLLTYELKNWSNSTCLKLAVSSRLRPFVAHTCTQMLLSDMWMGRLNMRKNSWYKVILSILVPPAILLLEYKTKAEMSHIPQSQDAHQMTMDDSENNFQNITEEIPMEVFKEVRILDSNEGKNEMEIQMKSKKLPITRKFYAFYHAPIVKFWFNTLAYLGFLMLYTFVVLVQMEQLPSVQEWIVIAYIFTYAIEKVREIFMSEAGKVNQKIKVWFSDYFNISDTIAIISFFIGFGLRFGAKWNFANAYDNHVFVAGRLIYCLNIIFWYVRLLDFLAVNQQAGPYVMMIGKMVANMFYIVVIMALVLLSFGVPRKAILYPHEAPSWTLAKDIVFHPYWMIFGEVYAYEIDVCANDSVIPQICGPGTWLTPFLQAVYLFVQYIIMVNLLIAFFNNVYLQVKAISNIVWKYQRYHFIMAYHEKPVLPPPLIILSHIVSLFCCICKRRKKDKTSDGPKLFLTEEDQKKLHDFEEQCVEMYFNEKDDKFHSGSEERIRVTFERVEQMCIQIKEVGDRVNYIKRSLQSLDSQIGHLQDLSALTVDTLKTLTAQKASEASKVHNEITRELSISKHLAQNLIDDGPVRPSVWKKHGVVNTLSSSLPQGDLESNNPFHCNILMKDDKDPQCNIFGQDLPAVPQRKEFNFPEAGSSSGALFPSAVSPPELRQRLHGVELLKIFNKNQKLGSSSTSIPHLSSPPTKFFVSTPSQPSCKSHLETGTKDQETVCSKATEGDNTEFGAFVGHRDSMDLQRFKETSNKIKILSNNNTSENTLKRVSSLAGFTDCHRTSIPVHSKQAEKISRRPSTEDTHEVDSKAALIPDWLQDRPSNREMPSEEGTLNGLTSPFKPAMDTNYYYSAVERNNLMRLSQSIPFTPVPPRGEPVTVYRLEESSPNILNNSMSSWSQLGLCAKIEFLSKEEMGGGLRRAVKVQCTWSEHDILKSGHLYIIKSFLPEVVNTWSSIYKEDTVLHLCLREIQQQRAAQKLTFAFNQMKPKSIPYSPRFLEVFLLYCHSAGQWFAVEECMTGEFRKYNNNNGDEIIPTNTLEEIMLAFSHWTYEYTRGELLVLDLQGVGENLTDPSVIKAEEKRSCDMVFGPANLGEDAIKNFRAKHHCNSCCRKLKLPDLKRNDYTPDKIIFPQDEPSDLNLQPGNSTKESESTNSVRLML

[10] = target: Calcium/calmodulin-dependent protein kinase type II subunit beta (Homo sapiens) (UniProt Q13554); assay: Inhibition of recombinant human CaMK2 beta (1 to 315 resiudes) at 1 uM using calmodulin as substrate measured after 40 mins in presence of [gamma33P]ATP by scintillation counting method relative to control
[11] = target: Serine/threonine-protein kinase N2 (Homo sapiens) (UniProt Q16513); assay: Inhibition of human PRK2 (501 to end residues) at 1 uM using AKRRRLSSLRA as substrate measured after 40 mins in presence of [gamma33P]ATP by scintillation counting method relative to control; outline: as §2
Sequence of Serine/threonine-protein kinase N2 (Homo sapiens) (Q16513 whole entry, looked up): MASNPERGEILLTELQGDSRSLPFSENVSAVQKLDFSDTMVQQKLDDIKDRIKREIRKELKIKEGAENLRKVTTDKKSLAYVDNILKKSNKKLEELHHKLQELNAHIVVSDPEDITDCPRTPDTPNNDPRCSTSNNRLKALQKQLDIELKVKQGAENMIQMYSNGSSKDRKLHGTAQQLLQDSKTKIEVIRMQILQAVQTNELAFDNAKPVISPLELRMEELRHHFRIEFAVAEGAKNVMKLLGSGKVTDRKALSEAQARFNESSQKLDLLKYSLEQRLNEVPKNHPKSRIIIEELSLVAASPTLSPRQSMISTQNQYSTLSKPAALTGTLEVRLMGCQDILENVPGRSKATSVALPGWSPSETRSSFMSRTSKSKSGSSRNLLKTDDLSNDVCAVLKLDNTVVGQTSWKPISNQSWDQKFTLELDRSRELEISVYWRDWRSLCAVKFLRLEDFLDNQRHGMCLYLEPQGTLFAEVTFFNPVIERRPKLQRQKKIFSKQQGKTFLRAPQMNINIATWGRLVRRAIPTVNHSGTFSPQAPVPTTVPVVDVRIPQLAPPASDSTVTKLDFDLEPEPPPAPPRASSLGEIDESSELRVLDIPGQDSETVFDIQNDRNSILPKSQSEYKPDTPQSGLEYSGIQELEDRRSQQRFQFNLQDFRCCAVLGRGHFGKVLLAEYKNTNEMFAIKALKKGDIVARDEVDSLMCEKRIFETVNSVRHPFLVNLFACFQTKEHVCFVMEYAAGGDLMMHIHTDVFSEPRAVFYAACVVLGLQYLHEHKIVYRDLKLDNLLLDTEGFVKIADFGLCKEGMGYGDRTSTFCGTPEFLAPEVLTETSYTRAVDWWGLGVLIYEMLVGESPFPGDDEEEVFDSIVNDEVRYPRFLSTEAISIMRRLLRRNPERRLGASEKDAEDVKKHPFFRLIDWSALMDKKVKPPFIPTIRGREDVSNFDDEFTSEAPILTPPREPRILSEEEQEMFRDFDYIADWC

[12] = target: Dual specificity protein kinase CLK2 (Homo sapiens) (UniProt P49760); assay: Inhibition of recombinant human CLK2 (138 to end residues) at 1 uM using YRRAAVPPSPSLSRHSSPHQS(p) EDEEE as substrate measured after 40 mins in presence of [gamma33P]ATP by scintillation counting method relative to control; outline: as §2
[13] = target: Casein kinase II subunit alpha' (Homo sapiens) (UniProt P19784); assay: Inhibition of full length recombinant human CK2alpha2 at 1 uM using RRRDDDSDDD as substrate measured after 40 mins in presence of [gamma33P]ATP by scintillation counting method relative to control
Sequence of Casein kinase II subunit alpha' (Homo sapiens) (P19784 whole entry, looked up): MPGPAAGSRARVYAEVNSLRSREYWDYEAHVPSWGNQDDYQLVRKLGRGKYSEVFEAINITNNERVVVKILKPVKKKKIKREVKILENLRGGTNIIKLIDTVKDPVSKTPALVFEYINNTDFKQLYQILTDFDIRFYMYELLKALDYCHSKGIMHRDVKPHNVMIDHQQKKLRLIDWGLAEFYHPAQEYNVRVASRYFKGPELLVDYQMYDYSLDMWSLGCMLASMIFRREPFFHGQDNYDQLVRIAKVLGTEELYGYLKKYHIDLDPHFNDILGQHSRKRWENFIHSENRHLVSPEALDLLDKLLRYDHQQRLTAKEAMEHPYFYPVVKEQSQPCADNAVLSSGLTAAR

[14] = target: Serine/threonine-protein kinase MARK2 (Homo sapiens) (UniProt Q7KZI7); assay: Inhibition of recombinant full-length human PAR1Balpha at 1 uM using KKKVSRSGLYRSPSMPENLNRPR as substrate measured after 40 mins in presence of [gamma33P]ATP by scintillation counting method relative to control
Sequence of Serine/threonine-protein kinase MARK2 (Homo sapiens) (Q7KZI7 whole entry): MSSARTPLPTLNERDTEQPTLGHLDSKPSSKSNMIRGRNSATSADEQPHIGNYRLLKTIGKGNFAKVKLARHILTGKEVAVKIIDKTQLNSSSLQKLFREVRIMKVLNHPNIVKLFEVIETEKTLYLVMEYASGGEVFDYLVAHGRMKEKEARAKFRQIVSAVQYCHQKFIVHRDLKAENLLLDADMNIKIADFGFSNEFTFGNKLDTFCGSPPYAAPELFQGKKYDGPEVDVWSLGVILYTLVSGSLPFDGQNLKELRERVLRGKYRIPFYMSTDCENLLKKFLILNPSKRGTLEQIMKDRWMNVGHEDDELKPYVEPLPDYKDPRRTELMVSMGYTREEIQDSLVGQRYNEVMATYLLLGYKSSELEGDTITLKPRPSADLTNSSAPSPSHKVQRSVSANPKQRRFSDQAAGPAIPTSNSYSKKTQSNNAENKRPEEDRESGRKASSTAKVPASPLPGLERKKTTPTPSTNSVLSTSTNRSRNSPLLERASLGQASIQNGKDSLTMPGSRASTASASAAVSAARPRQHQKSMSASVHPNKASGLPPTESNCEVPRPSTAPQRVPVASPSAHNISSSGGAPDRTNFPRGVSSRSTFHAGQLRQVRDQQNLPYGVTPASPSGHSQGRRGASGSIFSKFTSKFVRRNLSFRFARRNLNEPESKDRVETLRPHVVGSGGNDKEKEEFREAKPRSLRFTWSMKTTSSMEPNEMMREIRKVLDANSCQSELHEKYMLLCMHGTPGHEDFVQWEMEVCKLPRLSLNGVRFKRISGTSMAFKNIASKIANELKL

[15] = target: Serine/threonine-protein kinase PAK 6 (Homo sapiens) (UniProt Q9NQU5); assay: Inhibition of recombinant human PAK6 (382 to end residues) at 1 uM using RRRLSFAEPG as substrate measured after 40 mins in presence of [gamma33P]ATP by scintillation counting method relative to control
[16] = target: T1, CDK9/cyclin T1 (Homo sapiens) (UniProt O60563+P50750); conditions: 1 uM
Mus musculus = species on record: Mus musculus; assay: Inhibition of recombinant full-length mouse LYN N425D mutant at 1 uM using poly(Glu, Tyr) 4:1 as substrate measured after 40 mins in presence of [gamma33P]ATP by scintillation counting method relative to control
[17] = target: T1, CDK9/cyclin T1 (Homo sapiens); assay: Inhibition of recombinant full-length human CDK9/cyclinT1 at 500 nM using KTFCGTPEYLAPEVRREPRILSEEEQEMFRDFDYIADWC peptide as substrate measured after 40 mins in presence of [gamma33P]ATP by scintillation counting method relative to control; type: protein-complex assay; outline: as §1
[18] = target: CDK4/Cyclin D3 (Homo sapiens) (UniProt P11802+P30281); assay: Inhibition of recombinant full-length human CDK4/cyclinD3 at 1 uM using Rb fragment as substrate measured after 40 mins in presence of [gamma33P]ATP by scintillation counting method relative to control; type: protein-complex assay; outline: as §1
A549 [19] = assay: Induction of apoptosis in human A549 cells assessed as late apoptotic cells at 1 uM after 48 hrs by AnnexinV-FITC/PI staining-based flow cytometric analysis (reference value: 7.66%); type: functional
[20] = target: ALK tyrosine kinase receptor (Homo sapiens) (UniProt Q9UM73); assay: Inhibition of recombinant human ALK (1058 to end residues) at 1 uM using KKKSPGEYVNIEF as substrate measured after 40 mins in presence of [gamma33P]ATP by scintillation counting method relative to control

CN(C)C(=O)c1cc2cnc(Nc3ccc(NC(=O)CCCCCCCN=C=S)cc3)nc2n1C1CCCC1
inhibition [1]: 41%
inhibition [2]: 37%
inhibition [3]: 9%
inhibition (Homo sapiens): 14%
IC50 (A549 [4]): 450 nM
inhibition [5]: 3%
inhibition [6]: 88%
inhibition [7]: 8%
inhibition [8]: 1%
inhibition [9]: 16%
inhibition [10]: 29%
inhibition [11]: 11%
inhibition [12]: 12%
inhibition [13]: -4%
inhibition [14]: 2%
inhibition [15]: 9%
inhibition [16]: 98%
inhibition (Mus musculus): 36%
inhibition [17]: 98%
inhibition [18]: 87%
Activity (A549 [19]): 16.4%
inhibition [20]: -3%
